From ChEMBL document CHEMBL4765399, “Design, synthesis, and biological evaluation of 5-((8-methoxy-2-methylquinolin-4-yl)amino)-1H-indole-2-carbohydrazide derivatives as novel Nur77 modulators” (Eur J Med Chem, 2020) come the findings set out here.

In one assay the test system is SMMC-7721. As to the kind of experiment: Antiproliferative activity against human SMMC-7721 cells assessed as reduction in cell viability incubated for 48 hrs by MTT assay. The format is functional, cell-based. The settings on record: SMMC-7721, 48 h. In short, it runs like this:
(§1)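 MTT assay after 48 h exposure at six concentrations, range chosen by cytotoxicity. Inhibition = (ODcontrol − ODtest)/ODcontrol × 100%; IC50 is the concentration halving OD versus untreated cells. Means ± SD of three independent determinations. HepG2 and SMMC-7721 grown in DMEM, QGY-7703 and LO2 in RPMI 1640, with 10% FBS at 37 °C.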
On the technique in general: Formazan colour is commonly taken as a measure of viable cells.

Another assay concerns L02. As to the kind of experiment: Cytotoxicity against human L02 cells assessed as reduction in cell viability incubated for 48 hrs by MTT assay. The settings on record: L02, 48 h. The format is cell-based. In short, it runs like this: as §1
Another assay concerns HepG2. As to the kind of experiment: Antiproliferative activity against human HepG2 cells assessed as reduction in cell viability incubated for 48 hrs by MTT assay. The settings on record: HepG2, 48 h. Format: functional, cell-based. In short, it runs like this:
as §1

The next assay relates to QGY-7703. The experiment in a line: Antiproliferative activity against human QGY-7703 cells assessed as reduction in cell viability incubated for 48 hrs by MTT assay. The format is functional, cell-based. The note with it: QGY-7703, 48 h. The essentials:
as §1

Assay [1] concerns the target Nuclear receptor subfamily 4immunitygroup A member 1 (Homo sapiens, UniProt P22736). The experiment in a line: Binding affinity to Nur77 ligand binding domain (unknown origin) at 10 uM by surface plasmon resonance analysis. The settings on record: filed as modulator. The essentials:
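Single-concentration SPR screen at 10.0 µM against Nur77-LBD; binding given as RU response.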

Chain of Nuclear receptor subfamily 4immunitygroup A member 1 (P22736 whole entry, the tested form may be a part): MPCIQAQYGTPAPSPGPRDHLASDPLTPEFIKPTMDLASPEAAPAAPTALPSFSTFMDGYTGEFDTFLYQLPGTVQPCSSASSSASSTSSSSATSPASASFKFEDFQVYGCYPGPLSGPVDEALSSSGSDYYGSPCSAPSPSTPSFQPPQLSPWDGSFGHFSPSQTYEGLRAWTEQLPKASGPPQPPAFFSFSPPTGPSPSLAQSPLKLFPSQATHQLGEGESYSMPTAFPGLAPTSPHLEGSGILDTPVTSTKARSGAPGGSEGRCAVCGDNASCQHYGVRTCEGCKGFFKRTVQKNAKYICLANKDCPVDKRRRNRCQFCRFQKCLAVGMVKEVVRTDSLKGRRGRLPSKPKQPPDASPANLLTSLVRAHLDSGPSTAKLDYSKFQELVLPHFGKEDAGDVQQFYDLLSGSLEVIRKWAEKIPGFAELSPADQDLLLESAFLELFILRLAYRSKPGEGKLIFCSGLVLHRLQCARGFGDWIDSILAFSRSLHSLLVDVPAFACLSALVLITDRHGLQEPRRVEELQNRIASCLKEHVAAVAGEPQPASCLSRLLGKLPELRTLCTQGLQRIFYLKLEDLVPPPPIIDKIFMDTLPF

For `COc1cccc2c(Nc3ccc4[nH]c(C(=O)N/N=C/c5ccc(F)c(C(F)(F)F)c5)cc4c3)cc(C)nc12`, the concentration for half-maximal inhibition (IC50) – broadly, the point on the concentration scale where inhibition reaches its midpoint – was greater than 20 µM with SMMC-7721, greater than 20 µM in the assay on L02, 2.17 µM in the assay on HepG2 and 2.43 µM with QGY-7703.

As for `COc1ccc(/C=N/NC(=O)c2cc3cc(Nc4cc(C)nc5c(OC)cccc45)ccc3[nH]2)cc1OC`, the 50% inhibitory concentration (IC50) in the assay on SMMC-7721, in the assay with L02, with HepG2 and in the assay on QGY-7703 was greater than 20 µM throughout.

Take `COc1cccc2c(Nc3ccc4[nH]c(C(=O)N/N=C/c5cccc(C(F)(F)F)c5)cc4c3)cc(C)nc12`: the half-inhibitory concentration (IC50) is greater than 20 µM in the assay on SMMC-7721, 13.5 µM in the assay with L02, 4.19 µM in the assay on HepG2 and 5.39 µM in the assay with QGY-7703.

On to `COc1cc(/C=N/NC(=O)c2cc3cc(Nc4cc(C)nc5c(OC)cccc45)ccc3[nH]2)cc(OC)c1OC`, for which the half-maximal inhibitory concentration (IC50) in the assay on SMMC-7721, in the assay on L02, in the assay with HepG2 and in the assay with QGY-7703 was greater than 20 µM throughout.

`COc1cccc(/C=N/NC(=O)c2cc3cc(Nc4cc(C)nc5c(OC)cccc45)ccc3[nH]2)c1OC`: the IC50 came out at 4.89 µM in the assay on SMMC-7721, 2.79 µM with L02, 1.09 µM in the assay on HepG2 and 1.96 µM with QGY-7703.

`COc1cccc2c(Nc3ccc4[nH]c(C(=O)N/N=C/c5ccccn5)cc4c3)cc(C)nc12`: the IC50 with SMMC-7721 was 4.37 µM; in the assay with L02 it was 10.3 µM; in the assay with HepG2, 14.7 µM; with QGY-7703 it was greater than 20 µM.

Regarding `COc1cccc2c(Nc3ccc4[nH]c(C(=O)N/N=C/c5cc(O)ccc5O)cc4c3)cc(C)nc12`, the half-maximal inhibitory concentration (IC50) in the assay on SMMC-7721, with L02, with HepG2 and in the assay on QGY-7703 was greater than 20 µM each time.

Turning to `COc1cccc2c(Nc3ccc4[nH]c(C(=O)N/N=C/c5ccc(C(F)(F)F)cc5C(F)(F)F)cc4c3)cc(C)nc12`, the half-maximal inhibitory concentration (IC50) in the assay on SMMC-7721, in the assay on L02, in the assay with HepG2 and with QGY-7703 was greater than 20 µM each time.

On to `COc1cccc(OC)c1/C=N/NC(=O)c1cc2cc(Nc3cc(C)nc4c(OC)cccc34)ccc2[nH]1`, for which the IC50 was 11.7 µM with SMMC-7721, 7.31 µM with L02, 7.52 µM with HepG2 and greater than 20 µM in the assay with QGY-7703.

In the case of `COc1ccc(/C=N/NC(=O)c2cc3cc(Nc4cc(C)nc5c(OC)cccc45)ccc3[nH]2)c2ccccc12`, the IC50 was 11 µM in the assay on SMMC-7721, 9.16 µM in the assay with L02, 16.6 µM in the assay on HepG2 and 4.61 µM in the assay with QGY-7703.

For `COc1cccc(/C=N/NC(=O)c2cc3cc(Nc4cc(C)nc5c(OC)cccc45)ccc3[nH]2)c1`, the IC50 with SMMC-7721 was 1.75 µM; in the assay with L02 it was 9.85 µM; in the assay with HepG2, greater than 20 µM; in the assay on QGY-7703, greater than 20 µM.

With `COc1ccccc1/C=N/NC(=O)c1cc2cc(Nc3cc(C)nc4c(OC)cccc34)ccc2[nH]1`, the IC50 in the assay on SMMC-7721 was 4.58 µM; in the assay on L02, 5.17 µM; with HepG2, 2.1 µM; in the assay on QGY-7703, 3.4 µM.

Regarding `CC1=C(O)C(=O)C=C2C1=CC=C1[C@@]2(C)CC[C@@]2(C)[C@@H]3C[C@](C)(C(=O)O)CC[C@]3(C)CC[C@]12C` [CELASTROL], the half-maximal inhibitory concentration (IC50) with SMMC-7721 was determined as 1.07 µM; in the assay with L02, 1.94 µM; with HepG2, 1.3 µM; in the assay with QGY-7703, 2.43 µM.

With `COc1cccc2c(Nc3ccc4[nH]c(C(=O)N/N=C/c5ccccc5Cl)cc4c3)cc(C)nc12`, the half-maximal inhibitory concentration (IC50) in the assay with SMMC-7721 stood at 0.98 µM; in the assay with L02, 3.68 µM; in the assay on HepG2 it was 1.24 µM; in the assay with QGY-7703, 1.06 µM.

With `COc1cccc2c(Nc3ccc4[nH]c(C(=O)N/N=C/c5ccnc6ccccc56)cc4c3)cc(C)nc12`, the half-inhibitory concentration (IC50) in the assay on SMMC-7721 is greater than 20 µM; with L02, greater than 20 µM; in the assay with HepG2 it was greater than 20 µM; in the assay with QGY-7703, 15.5 µM.

As for `COc1cccc2c(Nc3ccc4[nH]c(C(=O)N/N=C/c5ccc[nH]5)cc4c3)cc(C)nc12`, the IC50 in the assay on SMMC-7721, in the assay on L02, with HepG2 and in the assay with QGY-7703 was greater than 20 µM in each case.

For the molecule `COc1ccc(/C=N/NC(=O)c2cc3cc(Nc4cc(C)nc5c(OC)cccc45)ccc3[nH]2)c(OC)c1`, the IC50 in the assay on SMMC-7721 amounted to 16.2 µM; in the assay with L02, 5.72 µM; in the assay with HepG2, 7.47 µM; in the assay on QGY-7703, 5 µM.

On to `COc1cccc2c(Nc3ccc4[nH]c(C(=O)N/N=C/c5ccc(O)cc5O)cc4c3)cc(C)nc12`, for which the concentration for half-maximal inhibition (IC50) with SMMC-7721 was greater than 20 µM; with L02, 15.9 µM; in the assay with HepG2, 8.15 µM; in the assay on QGY-7703 it was greater than 20 µM.

As for `COc1cccc2c(Nc3ccc4[nH]c(C(=O)N/N=C/c5ccc([N+](=O)[O-])cc5O)cc4c3)cc(C)nc12`, the IC50 in the assay with SMMC-7721, with L02, in the assay with HepG2 and in the assay on QGY-7703 was greater than 20 µM throughout.

For `COc1ccc(/C=N/NC(=O)c2cc3cc(Nc4cc(C)nc5c(OC)cccc45)ccc3[nH]2)cc1C(F)(F)F`, in assay [1], the Activity is 91 RU. Moreover, the half-maximal inhibitory concentration (IC50) with SMMC-7721 is 0.73 µM; with L02 it was 5.23 µM; in the assay with HepG2 it was 1.98 µM; in the assay on QGY-7703, 0.4 µM.

For `COc1cccc2c(Nc3ccc4[nH]c(C(=O)N/N=C/c5ccncc5)cc4c3)cc(C)nc12`, the concentration for half-maximal inhibition (IC50) in the assay with SMMC-7721, in the assay on L02, in the assay on HepG2 and in the assay on QGY-7703 was greater than 20 µM each time.

On to `COc1cccc2c(Nc3ccc4[nH]c(C(=O)N/N=C/c5cccc(C)c5)cc4c3)cc(C)nc12`, for which the IC50 in the assay on SMMC-7721 was determined as 3.14 µM; in the assay on L02 it was 3.16 µM; in the assay with HepG2, 2.92 µM; with QGY-7703, 1.74 µM.

For the molecule `COc1cccc2c(Nc3ccc4[nH]c(C(=O)N/N=C/c5cccnc5)cc4c3)cc(C)nc12`, the 50% inhibitory concentration (IC50) with SMMC-7721, in the assay with L02, in the assay with HepG2 and in the assay on QGY-7703 was greater than 20 µM throughout.

For `COc1ccc(/C=N/NC(=O)c2cc3cc(Nc4cc(C)nc5c(OC)cccc45)ccc3[nH]2)c(OC)c1OC`, the IC50 in the assay on SMMC-7721 worked out at 8.43 µM; in the assay with L02, 13.7 µM; with HepG2, 6.32 µM; in the assay on QGY-7703, 3.78 µM.

Regarding `COc1cccc2c(Nc3ccc4[nH]c(C(=O)N/N=C/c5ccc(O)cc5)cc4c3)cc(C)nc12`, the concentration for half-maximal inhibition (IC50) in the assay with SMMC-7721 is greater than 20 µM; with L02 it was 9.31 µM; in the assay with HepG2 it was greater than 20 µM; with QGY-7703, 14.1 µM.

In the case of `COc1cc(/C=N/NC(=O)c2cc3cc(Nc4cc(C)nc5c(OC)cccc45)ccc3[nH]2)cc(OC)c1`, the IC50 in the assay with SMMC-7721, in the assay with L02, with HepG2 and with QGY-7703 was greater than 20 µM in each case.

Turning to `COc1cccc2c(Nc3ccc4[nH]c(C(=O)N/N=C/c5cc6ccccc6nc5Cl)cc4c3)cc(C)nc12`, the concentration for half-maximal inhibition (IC50) is 18.8 µM in the assay with SMMC-7721, greater than 20 µM in the assay on L02, greater than 20 µM in the assay on HepG2 and 9.31 µM with QGY-7703.

Take `COc1cccc2c(Nc3ccc4[nH]c(C(=O)N/N=C/c5cc(C(F)(F)F)ccc5Br)cc4c3)cc(C)nc12`: the concentration for half-maximal inhibition (IC50) in the assay on SMMC-7721 is greater than 20 µM; in the assay with L02, greater than 20 µM; in the assay on HepG2, greater than 20 µM; in the assay with QGY-7703, 12.7 µM.

For the molecule `COc1ccc2[nH]c(C)c(/C=N/NC(=O)c3cc4cc(Nc5cc(C)nc6c(OC)cccc56)ccc4[nH]3)c2c1`, the IC50 in the assay with SMMC-7721 was greater than 20 µM; in the assay with L02, greater than 20 µM; in the assay with HepG2 it was 6.62 µM; in the assay with QGY-7703, 14.1 µM.

With `O=C(O)c1ccc2cc(-c3ccc(O)c(C45CC6CC(CC(C6)C4)C5)c3)ccc2c1` [O-DEMETHYLATED ADAPALENE], the IC50 turned out to be 5.25 µM with SMMC-7721, 10.1 µM in the assay on L02, 2.93 µM with HepG2 and 2.38 µM in the assay with QGY-7703.

Consider `COc1cccc2c(Nc3ccc4[nH]c(C(=O)N/N=C/c5ccccc5F)cc4c3)cc(C)nc12`, for which the concentration for half-maximal inhibition (IC50) is 1.38 µM in the assay on SMMC-7721, 2.48 µM in the assay with L02, 1.22 µM with HepG2 and 5.42 µM in the assay with QGY-7703.

With `COc1cccc2c(Nc3ccc4[nH]c(C(=O)N/N=C/c5cccs5)cc4c3)cc(C)nc12`, the IC50 with SMMC-7721 came out at 6.49 µM; in the assay on L02, 6.33 µM; in the assay on HepG2, 5.44 µM; with QGY-7703, 1.53 µM.

`COc1ccc(/C=N/NC(=O)c2cc3cc(Nc4cc(C)nc5c(OC)cccc45)ccc3[nH]2)cc1Br`: the IC50 is greater than 20 µM in the assay on SMMC-7721, 1.2 µM with L02, greater than 20 µM with HepG2 and 1.89 µM in the assay on QGY-7703.

On to `COc1cccc2c(Nc3ccc4[nH]c(C(=O)N/N=C/c5ccc(C#N)cc5)cc4c3)cc(C)nc12`, for which the IC50 with SMMC-7721 is greater than 20 µM; in the assay on L02, 2.8 µM; in the assay on HepG2, 10.4 µM; in the assay on QGY-7703 it was 2.36 µM.

In the case of `COc1ccc(/C=N/NC(=O)c2cc3cc(Nc4cc(C)nc5c(OC)cccc45)ccc3[nH]2)cc1`, in assay [1], the Activity came out at 88.2 RU. Besides, the IC50 in the assay on SMMC-7721 is 1.21 µM; in the assay on L02, 0.76 µM; with HepG2, 0.69 µM; in the assay with QGY-7703, greater than 20 µM.

`COc1cccc2c(Nc3ccc4[nH]c(C(=O)N/N=C/c5cc(C(C)(C)C)c(O)c(C(C)(C)C)c5)cc4c3)cc(C)nc12`: the IC50 in the assay with SMMC-7721 was greater than 20 µM; with L02 it was 3.54 µM; in the assay on HepG2, 7.45 µM; with QGY-7703, 4.02 µM.
